Data published in ChEMBL document CHEMBL3588761, “Design, synthesis and characterization of dual inhibitors against new targets FabG4 and HtdX of Mycobacterium tuberculosis” (Eur J Med Chem, 2015).
Activity calls are given as the source filed them. No cut-off for these calls is given here.

How the values were obtained:
[1] = Inhibition of Mycobacterium tuberculosis FabG4 assessed as reduction in NADH to NAD+ conversion using acetoacetyl-CoA substrate by UV-visible spectrophotometry
In short: (§1)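 50 mM HEPES pH 7.4 at 25 °C with 1 µM FabG4, 0.2 mM β-NADH, 0.5 mM acetoacetyl-CoA and 5% methanol. Started with substrate; A340 decrease read every 2 min. IC50 taken graphically from dose-response plots. Mode found by varying NADH at three inhibitor levels, using Lineweaver-Burk plots.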

[2] = Inhibition of Mycobacterium tuberculosis HtdX using crotonoyl-CoA substrate by UV-visible spectrophotometry
In short: (§2)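 50 mM HEPES pH 7.5 with 100 mM NaCl at 25 °C, containing 100 nM HtdX, 10 µM crotonoyl-CoA and 5% methanol. Started with substrate; A263 decrease read every 2 min. IC50 taken graphically from dose-response plots. Mode found by varying crotonoyl-CoA at three inhibitor levels, using Lineweaver-Burk plots.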

[3] = test system: Mycolicibacterium smegmatis; experiment: Antimycobacterial activity against Mycobacterium smegmatis str. MC2 155 assessed as inhibition of microbial growth incubated for 24 hrs by REMA method; assay type: functional; conditions: str. MC2 155, 24 h
In short: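 M. smegmatis mc2155 grown in 7H9 broth with 0.2% glycerol and 0.05% Tween 80 at 37 °C, 120 rpm, to mid-log (OD595 ~0.5). Diluted to OD595 0.0005 and exposed to drug for 24 h at 37 °C. Then 0.02% resazurin added for 40 min. MIC is the lowest concentration preventing the blue-to-pink change. Two repeats, averaged.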

[4] = test system: Mycobacterium tuberculosis; experiment: Competitive inhibition of Mycobacterium tuberculosis HtdX using varying crotonoyl-CoA substrate by UV-visible spectrophotometry; in short: as §2
[5] = test system: Mycobacterium tuberculosis; experiment: Binding affinity to Mycobacterium tuberculosis HtdX assessed as binding constant at 25 degC by isothermal titration calorimetry
In short: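 HtdX at 10 µM in 50 mM HEPES pH 7.5 with 100 mM NaCl in the cell, titrated at 25 °C with 500 µM ligand in 5% methanol-buffer (0.4 µL then 19 × 2 µL). Buffer-ligand reference subtracted. Isotherm fitted to a one-site model.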

[6] = test system: Mycobacterium tuberculosis; experiment: Induction of changes in secondary structure of Mycobacterium tuberculosis HtdX assessed as helix level at 50 uM by CD spectroscopy (reference value: 12.2%)
[7] = test system: Mycobacterium tuberculosis; experiment: Induction of changes in secondary structure of Mycobacterium tuberculosis HtdX assessed as beta-sheet level at 50 uM by CD spectroscopy (reference value: 40.1%)
[8] = test system: Mycobacterium tuberculosis; experiment: Induction of changes in secondary structure of Mycobacterium tuberculosis HtdX assessed as turns level at 50 uM by CD spectroscopy (reference value: 12.6%)
[9] = test system: Mycobacterium tuberculosis; experiment: Induction of changes in secondary structure of Mycobacterium tuberculosis HtdX assessed as unordered level at 50 uM by CD spectroscopy (reference value: 35.2%)
[10] = test system: Mycobacterium tuberculosis; experiment: Competitive inhibition of Mycobacterium tuberculosis FabG4 assessed as reduction in NADH to NAD+ conversion using acetoacetyl-CoA substrate and varying NADH levels by UV-visible spectrophotometry; in short: as §1
[11] = test system: Mycobacterium tuberculosis; experiment: Binding affinity to Mycobacterium tuberculosis FabG4 assessed as first binding constant at 25 degC by isothermal titration calorimetry
In short: (§3)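 FabG4 at 4.5 µM in 50 mM HEPES pH 7.4 in the cell, titrated at 25 °C with 500 µM ligand in 5% methanol-buffer (0.4 µL then 19 × 2 µL, 120 s spacing). Buffer-ligand reference titration subtracted. Two sequential binding events, per monomer of the homodimer.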

[12] = test system: Mycobacterium tuberculosis; experiment: Binding affinity to Mycobacterium tuberculosis FabG4 assessed as second binding constant at 25 degC by isothermal titration calorimetry; in short: as §3
[13] = test system: Mycobacterium tuberculosis; experiment: Induction of changes in secondary structure of Mycobacterium tuberculosis FabG4 assessed as helix level at 50 uM by CD spectroscopy (reference value: 25.9%)
[14] = test system: Mycobacterium tuberculosis; experiment: Induction of changes in secondary structure of Mycobacterium tuberculosis FabG4 assessed as beta-sheet level at 50 uM by CD spectroscopy (reference value: 6%)
[15] = test system: Mycobacterium tuberculosis; experiment: Induction of changes in secondary structure of Mycobacterium tuberculosis FabG4 assessed as turns level at 50 uM by CD spectroscopy (reference value: 34.6%)
[16] = test system: Mycobacterium tuberculosis; experiment: Induction of changes in secondary structure of Mycobacterium tuberculosis FabG4 assessed as unordered level at 50 uM by CD spectroscopy (reference value: 33.5%)
[17] = Drug metabolism in culture media assessed as isoniazid release in presence of Mycobacterium smegmatis str. MC2 155 incubated for 24 hrs by HPLC method; assay type: physicochemical
In short: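 Compound incubated in culture medium with M. smegmatis for 24 h. Culture then lyophilised, redissolved and run on HPLC (100% methanol eluent, 1.2 mL/min), checking for an isoniazid peak.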

[18] = test system: Mycolicibacterium smegmatis; experiment: Inhibition of biofilm formation of Mycobacterium smegmatis str. MC2 155 at 20 ug/ml incubated at 37 degC without shaking for 4 weeks; assay type: functional; conditions: str. MC2 155, 672 h
In short: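 M. smegmatis mc2155 planktonic culture inoculated at 1% into Sauton's minimal medium without Tween-80. Inhibitor at 5, 10, 20, 50 and 100 µg/mL, with a no-inhibitor control. Plates sealed and held static at 37 °C for 4 weeks; biofilm formation assessed visually.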

| SMILES | IC50 [2] | IC50 ([1]; read-out: IC50) | MIC [3] | IC50 ([2]; read-out: IC50) | further results |
| --- | --- | --- | --- | --- | --- |
| O=C(O)[C@@H]1C(=O)N(c2ccccc2)[C@H]1c1cccs1 (relative stereo) | Not Active | – | – | – | IC50 [1]: Not Active |
| O=C(O)[C@@H]1C(=O)N(c2ccccc2)[C@H]1c1ccco1 (relative stereo) | Not Active | – | – | – | IC50 [1]: Not Active |
| O=C(NNC(=O)[C@@H]1C(=O)N(c2ccccc2)[C@H]1c1ccncc1)c1ccccc1 (relative stereo) | Not Active | 39.9 µM | – | – | – |
| O=C1[C@@H](CO)[C@H](c2ccncc2)N1c1ccccc1 (relative stereo) | Not Active | 666 µM | – | – | – |
| NNC(=O)c1ccncc1 [ISONIAZID] | – | – | 10 µg/mL | – | – |
| O=C(NNC(=O)[C@@H]1C(=O)N(c2ccccc2)[C@H]1c1cccs1)c1ccncc1 (relative stereo) | – | 26.1 µM | 20 µg/mL | 10.3 µM | inhibition [4]: Active; K [5]: 4.21 ×10⁵ /M; Activity [6]: 11.1%; Activity [7]: 50.6%; Activity [8]: 2.6%; Activity [9]: 35.7% |
| O=C(O)[C@@H]1C(=O)N(c2ccccc2)[C@H]1c1ccncc1 (relative stereo) | Not Active | 64.3 µM | – | – | – |
| O=C(NNC(=O)[C@@H]1C(=O)N(c2ccccc2)[C@H]1c1ccncc1)c1ccncc1 (relative stereo) | – | 15.2 µM | 15 µg/mL | 22.3 µM | inhibition [10]: Active; K [11]: 2.98 ×10⁵ /M; K [12]: 1.15 ×10³ /M; Activity [13]: 30%; Activity [14]: 5.7%; Activity [15]: 29.8%; Activity [16]: 34.4%; Drug metabolism [17]: metabolite_notdetected; inhibition at 20 µg/mL [18]: 100% |
| O=C(NNC(=O)[C@@H]1C(=O)N(c2ccccc2)[C@H]1c1ccco1)c1ccncc1 (relative stereo) | – | 27.6 µM | 15 µg/mL | 17.6 µM | – |
